Results: ChEMBL document CHEMBL4007405 (J Med Chem, 2017)
Positions of bridges follow the written chain, without caps; N, C: chain ends. Residues, ends and D or L forms follow the SMILES beside them.

How the values were obtained:
[1] = test system: HeLa; test: Cytotoxicity against human HeLa cells up to 100 uM after 48 hrs by MTT assay; assay type: cell-based
In short: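 HeLa cells grown in DMEM with 10% FBS, penicillin and streptomycin at 37° C, 5% CO2. About 3 × 10^3 cells per well were seeded for 24 h, washed with PBS, then exposed to peptides in DMEM/10% FBS for 48 h at 37° C. MTT was added for 2 h and formazan dissolved in DMSO. Absorbance read at 595 nm with 670 nm background subtracted.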

[2] = target: T1, Lethal factor (Bacillus anthracis, UniProt P15917)
T1 sequence (P15917 whole entry): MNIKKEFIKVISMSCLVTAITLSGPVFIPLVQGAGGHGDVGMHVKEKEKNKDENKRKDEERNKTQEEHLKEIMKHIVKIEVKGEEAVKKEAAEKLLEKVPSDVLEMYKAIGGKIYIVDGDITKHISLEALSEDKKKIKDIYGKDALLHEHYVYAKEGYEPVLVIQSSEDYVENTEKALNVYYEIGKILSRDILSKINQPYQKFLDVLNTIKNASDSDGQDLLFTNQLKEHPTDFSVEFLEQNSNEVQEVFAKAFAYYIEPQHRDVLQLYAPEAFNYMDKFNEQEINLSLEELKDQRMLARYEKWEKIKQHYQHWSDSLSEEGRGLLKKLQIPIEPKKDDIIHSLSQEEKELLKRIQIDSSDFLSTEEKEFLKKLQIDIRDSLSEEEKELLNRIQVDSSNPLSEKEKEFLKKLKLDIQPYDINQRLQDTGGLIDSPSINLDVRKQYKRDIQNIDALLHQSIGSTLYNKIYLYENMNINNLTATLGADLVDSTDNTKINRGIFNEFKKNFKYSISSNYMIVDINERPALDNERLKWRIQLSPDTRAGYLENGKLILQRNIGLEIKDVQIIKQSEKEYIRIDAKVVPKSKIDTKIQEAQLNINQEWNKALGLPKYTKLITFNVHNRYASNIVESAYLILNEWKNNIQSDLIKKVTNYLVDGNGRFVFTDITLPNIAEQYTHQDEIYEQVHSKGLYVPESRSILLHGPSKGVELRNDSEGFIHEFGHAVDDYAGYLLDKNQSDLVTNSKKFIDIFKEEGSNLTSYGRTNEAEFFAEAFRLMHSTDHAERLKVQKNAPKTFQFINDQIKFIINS

[3] = target: Disintegrin and metalloproteinase domain-containing protein 17 (Homo sapiens) (UniProt P78536); test: Inhibition of recombinant human glycosylated his-tagged TACE catalytic domain (233 to 477 residues) assessed as inhibition of proteolytic activity preincubated for 30 mins prior to addition of Mca-Pro-Leu-Ala-Gln-Ala-Val-Dpa-Arg-Ser-Ser-Ser-Arg-NH2 as substrate measured every 2 mins for 3 hrs by fluorescence analysis
In short: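 TACE catalytic domain (233-477) at 2 nM in 2.5 μM ZnCl2, 25 mM Tris-HCl, pH 8.0. Preincubated with peptide from 1 nM to 10 μM for 30 min at room temperature. Fluorogenic Mca/Dpa substrate then added to a final 3 μM. Fluorescence read every 2 min for 3 h (excitation 320 nm, emission 405 nm). Initial velocities fitted to log(inhibitor)–response with variable Hill slope.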

[4] = target: T1, Lethal factor; test: (§1) Inhibition of Bacillus anthracis lethal factor protease preincubated for 30 mins prior to addition of substrate containing fluorescent proteins CyPet and YPet measured every 2 mins for 3 hrs by FRET assay
In short: (§2)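 Preincubated with peptide from 1 nM to 10 μM for 30 min at room temperature. CyPet–YPet substrate (LF consensus sequence with (GGS)6 linkers) then added to a final 10 nM. FRET read every 2 min for 3 h with excitation at 405 nm and emission ratio It/I0 at 535 nm. Initial velocities fitted to log(inhibitor)–response with variable Hill slope. Run in triplicate.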

[5] = target: T2, Lethal factor (Bacillus anthracis) (UniProt P15917); test: as §1; in short: as §2
T2 sequence (whole entry): T1 sequence (P15917 whole entry)

Disintegrin and metalloproteinase domain-containing protein 17 (Homo sapiens), sequence (P78536 whole entry, the tested form may be a part): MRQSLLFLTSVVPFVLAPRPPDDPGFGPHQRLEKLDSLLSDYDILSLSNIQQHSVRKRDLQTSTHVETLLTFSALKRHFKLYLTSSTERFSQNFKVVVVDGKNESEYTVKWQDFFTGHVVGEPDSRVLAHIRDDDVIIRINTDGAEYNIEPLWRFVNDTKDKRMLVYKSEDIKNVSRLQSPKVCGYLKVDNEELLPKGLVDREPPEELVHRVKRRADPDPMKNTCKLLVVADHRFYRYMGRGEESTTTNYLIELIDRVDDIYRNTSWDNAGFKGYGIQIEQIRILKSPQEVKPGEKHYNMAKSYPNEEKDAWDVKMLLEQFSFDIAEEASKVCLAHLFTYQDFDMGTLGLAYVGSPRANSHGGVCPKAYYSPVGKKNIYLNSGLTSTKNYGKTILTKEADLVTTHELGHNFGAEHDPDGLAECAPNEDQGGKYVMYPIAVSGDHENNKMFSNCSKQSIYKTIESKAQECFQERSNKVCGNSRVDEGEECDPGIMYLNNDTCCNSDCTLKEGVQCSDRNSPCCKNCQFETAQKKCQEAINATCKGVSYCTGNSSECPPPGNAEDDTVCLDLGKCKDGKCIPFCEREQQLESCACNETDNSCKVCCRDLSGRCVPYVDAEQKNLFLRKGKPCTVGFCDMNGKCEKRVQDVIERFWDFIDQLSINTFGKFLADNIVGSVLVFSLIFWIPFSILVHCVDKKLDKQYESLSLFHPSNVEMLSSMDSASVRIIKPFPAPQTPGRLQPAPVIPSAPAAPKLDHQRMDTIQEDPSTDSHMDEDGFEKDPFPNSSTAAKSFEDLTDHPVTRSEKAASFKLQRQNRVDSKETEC

Question: CC[C@H](C)[C@@H]1NC(=O)[C@@H]2CSSC[C@H](NC(=O)[C@H](CCCNC(=N)N)NC(=O)[C@@H]3CSSC[C@H](NC1=O)C(=O)N[C@@H]([C@@H](C)O)C(=O)N[C@@H](CCCNC(=N)N)C(=O)NCC(=O)N[C@@H](Cc1ccccc1)C(=O)N3)C(=O)N[C@@H](CC(C)C)C(=O)N[C@H]1CSSC[C@H](NC(=O)[C@H](C(C)C)NC(=O)CNC(=O)[C@H](CCCNC(=N)N)NC(=O)[C@H](CCCNC(=N)N)NC1=O)C(=O)N[C@@H](CCCNC(=N)N)C(=O)N2 (cyclo(GFCRCLCRRGVCRCICTR); disulfide 3-16, 5-14, 7-12) was tested. Which Activity [1] did it give?
Answer: Non-Toxic

Question: What about the IC50 [2] of the same compound?
Answer: 1060 nM

Question: What about the inhibition [3] of the same compound?
Answer: Dose-dependent effect

Question: What about the IC50 [4] of the same compound?
Answer: 390 nM

Question: What about the inhibition [5] of the same compound?
Answer: Dose-dependent effect
